This is one part of a sample in which hits are shown more often than they occur.
CDK5 p35 inh – inhibitors of human CDK5/p35 kinase; Q00535+Q15078; Recombinant CDK5/p35, ADP-Glo luminescence, 60 min; inhibition, % at 10 µM; 330,000 tested, 0.01% active; AID 488839;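 active = highest replicate inhibition of at least 50% and at least 75% of replicates reaching 50%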
Target sequence (Q00535 whole entry, looked up): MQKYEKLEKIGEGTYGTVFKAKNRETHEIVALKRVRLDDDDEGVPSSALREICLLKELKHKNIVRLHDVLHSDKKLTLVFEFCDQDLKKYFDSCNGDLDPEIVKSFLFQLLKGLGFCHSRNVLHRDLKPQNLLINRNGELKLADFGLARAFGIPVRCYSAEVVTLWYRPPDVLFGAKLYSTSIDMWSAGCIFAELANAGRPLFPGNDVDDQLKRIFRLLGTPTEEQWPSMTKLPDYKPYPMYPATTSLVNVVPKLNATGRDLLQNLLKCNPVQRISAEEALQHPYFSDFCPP
Target sequence (Q15078 whole entry, looked up): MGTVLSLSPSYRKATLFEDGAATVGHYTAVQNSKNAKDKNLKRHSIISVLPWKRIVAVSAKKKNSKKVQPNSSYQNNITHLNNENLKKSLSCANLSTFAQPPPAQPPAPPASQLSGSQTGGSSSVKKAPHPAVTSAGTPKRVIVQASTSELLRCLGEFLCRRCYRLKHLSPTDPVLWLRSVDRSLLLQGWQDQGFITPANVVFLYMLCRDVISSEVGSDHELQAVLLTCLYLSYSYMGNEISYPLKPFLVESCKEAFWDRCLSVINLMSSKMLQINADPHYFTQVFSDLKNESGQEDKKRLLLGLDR
GSK3A inh – human GSK-3 alpha kinase inhibition | P49840 | ADP-Glo luminescence, 60 min | inhibition, % at 10 µM | 320,000 tested, 0.1% active | AID 2650;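 active = more than half of replicates show inhibition above 20%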;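 note: GST-tagged GSK-3 alpha with peptide substrate and 25 µM ATP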
GSK3B inh – inhibitors of human GSK3beta kinase; P49841; GST-GSK3beta kinase, ADP-Glo luminescence, 60 min; active compounds read low; activity score (negative = inhibition), % at 10 µM; 300,000 tested, 0.038% active;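 active = more than half of replicate wells score below -50%, meaning over 50% inhibition versus plate controls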
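Test system – GST-tagged human GSK3beta kinase, cell-free · Incubation – 60 min enzyme reaction, room temperature · Signal – ADP-Glo luminescence · Also added – peptide substrate and ATP at 25 µM · Controls – DMSO neutral wells and GW8510 at 20 µM as positive · Buffer or medium – Tris/MgCl2 kinase buffer · Measure – Luminescence-derived activity versus plate DMSO and GW8510 wells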
STK33 inh – inhibitors of human STK33 kinase | AID 2661 | purified STK33, MBP phosphorylation, ADP-Glo luminescence | Q9BYT3 | 320,000 tested, 0.073% active | inhibition, % at 10 µM;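 active = inhibition at or above 25%, using the most active replicate where run in duplicate; inactive = inhibition below 25%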
Dyrk1A ADPGlo – inhibitors of rat Dyrk1A kinase; Q63470; ADP-Glo luminescence, NFATc1 peptide; inhibition, % at 12.5 µM; 310,000 tested, 0.43% active; in the data active = inhibition above about 50%
ADP-Glo artifact – ADP-Glo luciferase interference, Dyrk1A counter-screen | 1,300 tested, under 10 active | AC50, µM (top dose mostly 12 µM) | AID 588348 | ADP-Glo luciferase artifact assay, no Dyrk1A, luminescence | shares compounds with Dyrk1A ADPGlo;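 active = fitted half-maximal dose AC50 no more than ten times the top valid tested dose, with luminescence dropping as dose rises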
Large screens that a line does not name were inactive (follow-up assays come after a bar, where shown); ! = not active in a repeat.

CNc1nc(SC)nc2ccsc12	none
COc1ccc(-c2onc3ccc(Br)cc23)cc1	none
COc1ccc2c(c1)c(=O)oc1c(C)c(OCc3ccc(C(=O)O)cc3)ccc12	none
COc1ccc(/C=C/C(=O)O)cc1	Dyrk1A ADPGlo 62 (no result: GSK3A inh, GSK3B inh, STK33 inh) | ADP-Glo artifact inactive
CCC1CCCCN1C(=O)CSc1nc(N)c(NC(=O)c2ccco2)c(=O)[nH]1 (centres undefined)	none
COc1cc(O)cc2cc3c(c(O)c12)C(=O)CC(C)(O)O3 (centres undefined)	Dyrk1A ADPGlo 108 (no result: GSK3B inh) | ADP-Glo artifact inactive
COc1cc(C=C2C(=O)c3ccccc3C2=O)ccc1O	Dyrk1A ADPGlo 97 | ADP-Glo artifact inactive
O=C(Nc1cccc(-c2nc3ncccc3o2)c1)c1cc2ccccc2o1	Dyrk1A ADPGlo 56.1 | ADP-Glo artifact inactive
COc1ccccc1NC(=S)N/N=C/c1cccc(C)c1	none
CC(/C=C/c1ccccc1)=N/O	none
NS(=O)(=O)c1ccc(N=Nc2c(O)c(C(=O)O)cc3ccccc23)cc1	Dyrk1A ADPGlo 54 | ADP-Glo artifact inactive
N#Cc1c2ccc(O)cc2n2ccccc12	STK33 inh 32, Dyrk1A ADPGlo 87 | ADP-Glo artifact inactive
Cc1c(O)ccc2c(CN(C)Cc3ccccc3)cc(=O)oc12	Dyrk1A ADPGlo 59.2 | ADP-Glo artifact inactive
O=C(COC(=O)c1cccs1)c1ccc2ccccc2c1	Dyrk1A ADPGlo 50.7 | ADP-Glo artifact inactive
Cc1cc(/C=N/Nc2ccc([N+](=O)[O-])cn2)c(C)n1-c1ccccc1	none
COc1ccc(N2CCN(/C(=N\S(=O)(=O)c3ccc(C)cc3)Nc3nc(C)cc(C)n3)CC2)cc1	none
Cc1ccc2c(c1)c(Sc1ccccc1)c(CC(=O)O)n2C	none
O=S(=O)(c1ccccc1)N1c2cc(Cl)ccc2Oc2nc3ccccc3nc21	none
NS(=O)(=O)c1ccc(-c2ccc(/C=C3\NC(=S)NC3=O)o2)cc1	Dyrk1A ADPGlo 74.9 | ADP-Glo artifact inactive
COc1cc(N2CN=c3s/c(=C\c4ccccn4)c(=O)n3C2)cc(OC)c1OC	Dyrk1A ADPGlo 53 | ADP-Glo artifact inactive
COc1cc(-c2cc(=O)c3c(O)c(OC)c(OC)c(O)c3o2)ccc1O	STK33 inh 46.2, Dyrk1A ADPGlo 79.9 | ADP-Glo artifact inactive
COc1ccccc1NC(=S)N/N=C/c1ccc(O)cc1	Dyrk1A ADPGlo 51 | ADP-Glo artifact inactive
c1cncc(-c2nc(NCc3ccco3)c3ccccc3n2)c1	Dyrk1A ADPGlo 53 | ADP-Glo artifact inactive
CC(C)(C)NC(=O)C(=O)NC(=O)c1c(F)cccc1Cl	Dyrk1A ADPGlo 63.2 | ADP-Glo artifact inactive
Cc1ccc2c(c1)N(CC(=O)NC1CCCCC1)C(=O)c1cccnc1O2	Dyrk1A ADPGlo 58 (no result: GSK3A inh, STK33 inh) | ADP-Glo artifact inactive
CCN1CCN(c2nc(-c3ccccc3Cl)nc3ccccc23)CC1	none
Cc1nonc1C(=O)N/N=C/c1ccc(O)c(O)c1	none
O=C1C=C(N2CCOCC2)c2ccccc2C1=O	Dyrk1A ADPGlo 56.4 | ADP-Glo artifact inactive
Fc1ccccc1NC(=S)Nc1cccc2cnccc12	Dyrk1A ADPGlo 64.9 | ADP-Glo artifact inactive
COCCSc1nnc(NC(=O)COC)s1	none
O=C(c1ccccc1)c1ccc2ccccc2c1	none (no result: GSK3A inh, GSK3B inh, STK33 inh)
CC(C)C[C@H]1COCCS(=O)(=O)N1Cc1ccc(Cl)c(Cl)c1	Dyrk1A ADPGlo 51 | ADP-Glo artifact inactive
CC(=O)Oc1ccc2occ(C(=O)c3cccs3)c2c1	none
COc1ccc(OC)c(C2=Nn3c(nnc3-c3ccco3)SC2)c1	Dyrk1A ADPGlo 74 | ADP-Glo artifact inactive
CCN(CC)c1ccc(NC(=O)c2cccc(C)c2OC)c(C)c1	none
COc1ccccc1-c1sc2ccccc2c1-c1ccc(O)cc1	none (no result: GSK3B inh)
COCCN(CC1CCCN(C2Cc3ccccc3C2)C1)C(=O)c1cccc(C)c1 (centres undefined)	none
COc1ccc(/C=C2\SC(=S)N(C(C)C(=O)NC3C=CS(=O)(=O)C3)C2=O)cc1 (centres undefined)	Dyrk1A ADPGlo 77 | ADP-Glo artifact inactive
COc1cc(O)c2c(=O)c3c(O)ccc(O)c3oc2c1	Dyrk1A ADPGlo 68 (no result: GSK3A inh, GSK3B inh, STK33 inh) | ADP-Glo artifact inactive
CS(=O)(=O)c1ccc(-c2cn3cc(C(=O)O)ccc3n2)cc1	Dyrk1A ADPGlo 77 | ADP-Glo artifact inactive
CCOC(=O)Cc1nnc(NC(=O)COc2ccc(OC)cc2)s1	none (no result: Dyrk1A ADPGlo)
CCNc1c(NS(=O)(=O)c2ccc(Br)s2)c(=O)oc2ccccc12	none (no result: GSK3B inh)
CS(=O)(=O)Nc1ccc(C(=O)CSc2nnc(C3CC3)n2C2CC2)cc1	none (no result: GSK3A inh, GSK3B inh, STK33 inh, Dyrk1A ADPGlo)
